Compound activity as filed in PubChem BioAssay.
Sampled rows, rich in hits. Any-hit rate of the full collection: about 2.6%.
Runt-SMMHC FRET: Runt domain-CBFb-SMMHC interaction inhibition; inhibition, % at 20 µM; Cerulean-Runt/Venus-CBFb-SMMHC FRET ratio 530/480, 1 h; Q01196+Q13951; AID 1434; hit rate 0.74% among 220,000;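 active means mean inhibition across duplicate retests at 20 µM reaching about 50%, limit read from the data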;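 further: inhibitors lower the FRET ratio by blocking Runt binding to CBFb-SMMHC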
Target sequence (Q01196 whole entry, looked up, the tested form may be a part): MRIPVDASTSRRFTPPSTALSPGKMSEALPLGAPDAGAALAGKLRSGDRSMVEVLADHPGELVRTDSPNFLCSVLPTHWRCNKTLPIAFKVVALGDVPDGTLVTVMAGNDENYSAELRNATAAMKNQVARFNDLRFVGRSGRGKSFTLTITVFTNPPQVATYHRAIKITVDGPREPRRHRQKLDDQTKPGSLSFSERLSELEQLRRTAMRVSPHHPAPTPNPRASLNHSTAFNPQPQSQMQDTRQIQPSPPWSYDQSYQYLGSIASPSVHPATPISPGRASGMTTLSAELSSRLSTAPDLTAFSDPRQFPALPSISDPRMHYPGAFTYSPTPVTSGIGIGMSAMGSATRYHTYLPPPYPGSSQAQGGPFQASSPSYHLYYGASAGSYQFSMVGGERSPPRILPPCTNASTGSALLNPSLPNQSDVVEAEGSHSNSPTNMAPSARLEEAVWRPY
Target sequence (Q13951 whole entry, looked up, the tested form may be a part): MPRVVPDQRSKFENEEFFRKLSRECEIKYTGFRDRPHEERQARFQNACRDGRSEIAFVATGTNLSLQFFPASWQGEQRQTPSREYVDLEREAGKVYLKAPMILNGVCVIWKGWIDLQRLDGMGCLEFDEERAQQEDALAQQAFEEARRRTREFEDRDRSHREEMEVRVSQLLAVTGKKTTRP
IMP-1 inhibitor: inhibitors of Pseudomonas aeruginosa IMP-1 metallo-beta-lactamase; hit rate 0.45% among 290,000; inhibition, % at 5.6 µM; AID 1556; purified IMP-1, nitrocefin hydrolysis, epi-absorbance fluorescence;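 active means inhibition above the mean plus 3 SD of all compounds in the same screening run, cut at about 4.5% in these data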
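system = purified recombinant IMP-1 beta-lactamase | amount = 0.2 nM IMP-1, as dispensed | medium = HEPES buffer pH 7.1 with ZnSO4 and Brij 35 | times = 25 °C, 15 min preincubation, 25 min reaction | detection = plate fluorescence quenching by hydrolysis product, ex 480/em 530 nm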
VIM-2 inh: inhibitors of Pseudomonas aeruginosa VIM-2 metallo-beta-lactamase | purified VIM-2, nitrocefin hydrolysis, epi-absorbance fluorescence | inhibition, % at 5.6 µM | hit rate 0.89% among 290,000 | AID 1527;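 active means inhibition above the mean of all tested compounds plus 3 SD, cutoff set per screening run, cut at about 7.5% in these data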;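 further: red hydrolysis product quenches plate fluorescence so inhibitors raise well fluorescence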
RanGTP-Impb inh: disruptors of Ran-importin-beta complex formation – biochemical, FRET, CFP-Ran, YFP-importin-beta, homogeneous, primary screen. cell-free CFP-Ran/YFP-importin-beta FRET ratio. inhibition, % (no concentration beside the values). hit rate 1.1% among 300,000;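 active means more than half of the replicate wells show a fall in the fluorescence ratio signal beyond about 16%, limit read from the data, passing the limit was not always enough; inconclusive means exactly half of the replicate wells pass the set limit; inactive means fewer than half of replicates pass the limit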
Runt-CBFb FRET: blocks binding of human RUNX1 Runt domain to CBFb; Q01196+Q13951; Cerulean-Runt/Venus-CBFb FRET ratio 530/480, 1 h; inhibition, % at 20 µM; hit rate 0.46% among 220,000; AID 1496;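 active means inhibition over about 50% at 20 µM in the single-dose screen, limit read from the data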
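Measured by: fluorescence energy transfer, 422 nm excitation, 530/480 nm emission; Assay system: Cerulean-Runt domain; Medium: Tris pH 7.5 buffer with BSA; Measure: loss of energy transfer signal; Controls: 5 µM unlabeled CBFb as full-inhibition high control; Incubation: protein complex preformed 1 h, compound exposure 1 h, room temperature, dark.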
Numbers stand for hits; n = inactive; u = inconclusive; x = no result shown.

SMILES | Runt-SMMHC FRET | IMP-1 inhibitor | VIM-2 inh | RanGTP-Impb inh | Runt-CBFb FRET
O=C1NC(=O)C(CCc2ccncc2)(c2ccccc2)C(=O)N1 | n | 6.1 | n | n | n
COc1ccc(CC(=O)N2C[C@H]3C[C@@H](C2)c2cccc(=O)n2C3)cc1 | x | n | n | n | x
CN1CCC(n2nccc2N)CC1 | n | n | n | n | n
Oc1ccc2c3c1O[C@H]1c4[nH]c5ccccc5c4C[C@@]4(O)C(C2)N(CC2CC2)CC[C@]314 | n | n | n | n | n
CCCCn1c(O)c(C(C)=NCCc2c[nH]c3ccccc23)c(=O)[nH]c1=O | n | n | n | n | n
CCCCNC(=O)c1c(N)n(CCCOC)c2nc3ccccc3nc12 | 54 | n | n | 106 | n
O=C(NC1CN2CCC1CC2)c1cc(Cl)c([N+](=O)[O-])c2nc[nH]c12 (stereo not given) | n | n | 10 | n | n
CCC(=NCc1cccnc1)c1c(O)n(C2CCCCC2)c(=O)[nH]c1=O | n | n | n | n | n
CC(C)OCCCNC(=O)c1c(N)n(Cc2cccs2)c2nc3ccccc3nc12 | 81 | n | n | 80 | n
CC(C)CCn1c(N)c(C(=O)NCc2cccs2)c2nc3ccccc3nc21 | n | n | n | 50 | n
COc1ccc2c(c1)c(C(=O)O)c(C)n2CC(C)C | n | n | n | n | n
CCCCn1c(O)c(/C=C/C=Nc2ccccc2)c(=O)[nH]c1=O | 64 | n | n | 41 | n
Nc1c(C(=O)OCC2CCCO2)c2nc3ccccc3nc2n1Cc1cccs1 (stereo not given) | 85 | n | n | u | n
Nc1ccccc1C(=O)OCc1ccc([N+](=O)[O-])cc1 | n | n | n | n | n
COc1ccc(N=Cc2c(O)n(-c3ccc(C)cc3)c(=O)[nH]c2=O)cc1 | 64 | n | n | n | n
CC(C)CCNC(=O)c1c(N)n(Cc2ccc3c(c2)OCO3)c2nc3ccccc3nc12 | n | n | n | 77 | n
CN[C@@H](C)[C@@H](O)c1ccccc1 | x | n | n | n | x
Nc1ccnn1C1CCNCC1 | n | 25 | n | n | n
O=C1c2cccc3cccc(c23)C(=O)N1/N=C/c1c(O)n(-c2ccccc2)c(=O)[nH]c1=O | n | n | n | n | n
CCC(=NCc1ccco1)c1c(O)n(C2CCCCC2)c(=O)[nH]c1=O | 102 | n | n | n | n
Cn1c(O)c(/C=N/NC(=O)c2ccncc2)c(=O)n(C)c1=S | 81 | n | n | n | n
CC(C)CNC(=O)c1c(N)n(Cc2ccc3c(c2)OCO3)c2nc3ccccc3nc12 | 56 | n | n | n | n
O=C(/C=C/c1c[nH]c2ccccc12)c1c(O)n(CCc2ccccc2)c(=O)[nH]c1=O | n | n | n | 31 | n
Cc1ccc(-c2nc(N(C)C3CCN(C)CC3)c3ccccc3n2)cc1 | n | n | 11 | u | n
Cc1nc2ccccc2c(=O)n1-c1cccc([N+](=O)[O-])c1 | x | n | n | n | x
SMILES | Runt-SMMHC FRET | IMP-1 inhibitor | VIM-2 inh | RanGTP-Impb inh | Runt-CBFb FRET
CCCC(C)n1[nH]c(=O)c2c1NC(=O)CSC2c1ccccc1 (stereo not given) | n | n | n | n | n
CC[C@@H](CO)C1CC2NC3CC4(c5ccccc5N(C)[C@@H]24)C(O)C31 (stereo not given in full) | x | x | x | n | x
Cn1c(O)c(C=Nc2ccccc2)c(=O)n(C)c1=O | x | n | n | n | x
CCCCn1c(O)c(/C=N/NC(=O)c2ccncc2)c(=O)[nH]c1=S | 82 | n | n | n | 62
CC(=O)c1ccc2c(c1)C1C(Cl)C(Sc3ccccc3[N+](=O)[O-])CC1C(c1ccccc1)N2 (stereo not given) | n | 5.7 | n | n | n
O=C1NC(=O)C(CCc2ccncc2)(Cc2ccc(OCc3ccccc3)cc2)C(=O)N1 | n | n | n | n | n
O=C(NCC(c1cccnc1)N1CCOCC1)Oc1ccccc1 (stereo not given) | n | n | n | u | n
COc1ccccc1-n1c(-c2ccccc2)nc2ccccc2c1=O | x | n | n | n | x
Cn1c(O)c(/C=C/C=Nc2ccccc2)c(=O)n(C)c1=O | 69 | n | n | 33 | n
O=C(NC(C(Cl)Cl)N1CCOCC1)c1ccccc1 (stereo not given) | n | n | n | 22 | n
COCCNC(=O)c1c(N)n(CCC(C)C)c2nc3ccccc3nc12 | 59 | n | n | 82 | n
O=C(Cc1ccccc1)N1CCN(Cc2ccccc2Cl)CC1 | x | n | n | n | x
COc1ccc(Cc2c(O)[nH]c(=S)[nH]c2=O)cc1 | x | n | n | n | x
Cn1c(O)c(/C=N/NC(=O)c2ccncc2)c(=O)[nH]c1=S | 71 | n | n | n | n
O=C(N/N=C/c1c(O)n(C2CC2)c(=S)[nH]c1=O)c1ccccc1O | 73 | n | n | n | n
Cc1ccccc1-n1c(O)c(/C=N/NC(=O)c2ccccc2O)c(=O)[nH]c1=S | 59 | n | n | n | n
O=C(N/N=C/c1c(O)n(-c2ccccc2)c(=S)[nH]c1=O)c1ccccc1 | n | n | n | n | n
COc1cc(O)c(C(=O)O)c(-c2cc(O)c(O)cc2C)c1 | 58 | x | x | n | n
Cc1c(C=C2C(=O)N(C)C(=S)N(C)C2=O)c2ccccc2n1CC(=O)NCC1CCCO1 (stereo not given) | x | 19 | n | x | x
O=C(Cn1cc(C=C2C(=O)NC(=O)NC2=O)c2ccccc21)NCC1CCCO1 (stereo not given) | x | n | n | n | x
CC(=O)c1ccc2c(c1)C1C(Cl)C(Sc3ccccc3[N+](=O)[O-])CC1C(c1ccccc1[N+](=O)[O-])N2 (stereo not given) | n | n | n | n | n
CCOc1ccccc1C1SCC(=O)Nc2c1c(=O)[nH]n2C(CC)CC (stereo not given) | n | n | 11 | n | n
CNc1ccc2nc3ccccc3[n+](C)c2c1 | x | n | 8.0 | n | x
CN1CC=C2C(C#N)=C(N)C(C#N)(C#N)C(c3ccncc3)C2C1 (stereo not given) | n | n | n | 45 | n
Cc1c(CC(=O)N2C[C@H]3C[C@@H](C2)c2cccc(=O)n2C3)c(=O)oc2cc(O)c(Cl)cc12 | x | n | n | 75 | x
SMILES | Runt-SMMHC FRET | IMP-1 inhibitor | VIM-2 inh | RanGTP-Impb inh | Runt-CBFb FRET
Nc1c2c(nc3sc4c(c13)CCCC4)CCCC2 | n | n | 12 | n | n
Cc1c(CC(=O)N2C[C@H]3C[C@@H](C2)c2cccc(=O)n2C3)c(=O)oc2c(C)c(O)ccc12 | x | n | n | 71 | x
NNc1n[nH]c(=S)n1N | n | n | n | n | n
CCCNC(=O)c1c(N)n(Cc2ccc3c(c2)OCO3)c2nc3ccccc3nc12 | n | n | n | x | n
c1ccc(NC2=NCCCS2)cc1 | x | n | n | n | x
Cc1cc(OC(C)C(=O)NCC(O)c2ccccc2)c2c3c(c(=O)oc2c1)CCC3 (stereo not given) | x | n | n | n | x
CC(C)CCn1c(=O)c(C(=O)NCc2ccco2)c(O)c2ccccc21 | n | n | n | n | n
